{"data": "Experimental data from different studies", "matrix": "plasma", "note": "Lines come from different studies, so protocols differ."}
{"SMILES": "Cc1nc(-c2cnc(NC(C)C)n(C)c2=O)ccc1Oc1ccnc(-c2cnn(C)c2)c1", "system": "male Sprague-Dawley rat", "conditions": "oral, 10 mg/kg", "AUC(0-t)": "164000 ng·h/mL"}
{"SMILES": "CCOC(=O)[C@@]12C[C@@H]1[C@@H](n1ccc3c(NC)nc(C#Cc4ccc(Cl)s4)nc31)[C@H](O)[C@@H]2O", "system": "male Sprague-Dawley rat", "conditions": "oral, 3 mg/kg", "AUC(0-t)": "170 ng·h/mL"}
{"SMILES": "Cc1c(-c2ccccc2)cccc1N1C(=O)c2cc(CN[C@H](C(=O)O)C(C)O)c(OCc3cccc(C#N)c3)cc2C1=O (stereo partly drawn)", "system": "Sprague-Dawley rat", "conditions": "intravenous, 5 mg/kg", "AUC(0-t)": "3240 ng·h/mL"}
{"SMILES": "C=CC(=O)N1CC2CC(n3nc(-c4ccc(C(=O)Nc5ccccn5)cc4)c4c(N)ncnc43)CC2C1 (stereo not drawn)", "system": "male Wistar rat", "conditions": "oral, 30 mg/kg", "AUC(0-t)": "4720 ng·h/mL"}
{"SMILES": "CCc1cc(OC)c2nccc(N3CCc4c(cc(Cn5ccnc5)cc4-c4cn(C)nc4C(F)(F)F)C3=O)c2c1", "system": "male Sprague-Dawley rat", "conditions": "intravenous, 3 mg/kg", "AUC(0-t)": "952 ng·h/mL"}
{"SMILES": "CNC(=O)c1c(C)oc2cc(Oc3ncnc4cc(OC)c(OC)cc34)ccc12", "system": "Sprague-Dawley rat", "conditions": "oral, 1 mg/kg, single dose", "AUC(0-t)": "6270 ng·h/mL"}
{"SMILES": "COc1ccc2c(Cc3ccccc3F)c3n(c(=O)c2c1OC)CCc1cc2c(cc1-3)OCO2", "system": "rat", "conditions": "intravenous, 5 mg/kg", "AUC(0-t)": "22700 ng·h/mL"}
{"SMILES": "CCc1cc(C(=O)NC)c2nccc(N3CCc4c(cc(Cn5ccnc5)cc4-c4cn(C)nc4C(F)(F)F)C3=O)c2c1", "system": "male Sprague-Dawley rat", "conditions": "oral, 50 mg/kg, single dose", "AUC(0-t)": "11100 ng·h/mL"}
{"SMILES": "C#Cc1cccc(Nc2ncnc3cc(OCCOC)c(OCCOC)cc23)c1", "system": "male Sprague-Dawley rat", "conditions": "oral, 12 mg/kg, single dose", "AUC(0-t)": "9250 ng·h/mL"}
{"SMILES": "COc1nc(-c2cc(C)c(N[C@@H](C)c3cc(F)cc(F)c3)nn2)ccc1-n1cnc(C)c1", "system": "male Sprague-Dawley rat", "conditions": "oral, 5 mg/kg, single dose", "AUC(0-t)": "31900 ng·h/mL"}
{"SMILES": "N#Cc1ccc(Nc2nc(N)cc(Oc3c(F)cc(-c4ccc(C#N)cc4)cc3F)n2)cc1", "system": "Sprague-Dawley rat", "conditions": "intravenous, 1 mg/kg", "AUC(0-t)": "302 ng·h/mL"}
{"SMILES": "O=C(Nc1cc(F)c(F)c(F)c1)c1ccc(F)c(S(=O)(=O)NCc2cccc(B(O)O)c2)c1", "system": "male Sprague-Dawley rat", "conditions": "intravenous, 2 mg/kg", "AUC(0-t)": "242 ng·h/mL"}
